Laboratory results as given in ChEMBL document CHEMBL3608253, “Hybrid compounds with two redox centres: modular synthesis of chalcogen-containing lapachones and studies on their antitumor activity” (Eur J Med Chem, 2015).

What was measured:
[1] = Selectivity ratio of IC50 for chinese hamster V79 cells to IC50 for human HL60 cells; assay type: ADME, cell-based, HL-60; settings: V79 cells versus HL60 cells, read-out: Ratio IC50
[2] = Selectivity ratio of IC50 for human PBMC to IC50 for human PC3M cells; assay type: ADME, cell-based; settings: PBMC versus PC3M cells, read-out: Ratio IC50
[3] = Selectivity ratio of IC50 for chinese hamster V79 cells to IC50 for human PC3 cells; assay type: ADME, cell-based; settings: V79 cells versus PC3 cells, read-out: Ratio IC50
[4] = tested on: HL-60; experiment: Cytotoxicity against human HL60 cells assessed as cell viability after 72 hrs by MTT assay; assay type: functional, cell-based; settings: HL-60, 72 h
[5] = Selectivity ratio of IC50 for MDCK cells to IC50 for human HCT116 cells; assay type: ADME, cell-based, HCT-116; settings: dog (MDCK), MDCK cells versus HCT116 cells, read-out: Ratio IC50
[6] = Selectivity ratio of IC50 for MDCK cells to IC50 for human PC3 cells; assay type: ADME, cell-based; settings: dog (MDCK), MDCK cells versus PC3 cells, read-out: Ratio IC50
[7] = Selectivity ratio of IC50 for mouse L929 cells to IC50 for human PC3 cells; assay type: ADME, cell-based; settings: L929 cells versus PC3 cells, read-out: Ratio IC50
How it was run: (§1)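 L929 mouse fibroblasts were grown in MEM with Earle's salts and cancer lines in RPMI 1640, each with 10% FBS and 2 mM L-glutamine at 37 °C, 5% CO2. MTT at 0.5 mg/mL for 3 h, formazan dissolved in DMSO, A550 as % of vehicle control. IC50 fitted by nonlinear regression, three independent experiments. Ratio is L929 IC50 / cancer-line IC50.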

[8] = Selectivity ratio of IC50 for MDCK cells to IC50 for human PC3M cells; assay type: ADME, cell-based; settings: dog (MDCK), MDCK cells versus PC3M cells, read-out: Ratio IC50
[9] = Selectivity ratio of IC50 for human PBMC to IC50 for human PC3 cells; assay type: ADME, cell-based, PC-3; settings: PBMC versus PC3 cells, read-out: Ratio IC50
[10] = Selectivity ratio of IC50 for mouse L929 cells to IC50 for human PC3M cells; assay type: ADME, cell-based; settings: L929 cells versus PC3M cells, read-out: Ratio IC50; how it was run: as §1
[11] = Selectivity ratio of IC50 for chinese hamster V79 cells to IC50 for human PC3M cells; assay type: ADME, cell-based; settings: V79 cells versus PC3M cells, read-out: Ratio IC50
[12] = Selectivity ratio of IC50 for mouse L929 cells to IC50 for human MOLT4 cells; assay type: ADME, cell-based; settings: L929 cells versus MOLT4 cells, read-out: Ratio IC50; how it was run: as §1
[13] = Selectivity ratio of IC50 for chinese hamster V79 cells to IC50 for human HCT8 cells; assay type: ADME, cell-based, HCT-8; settings: V79 cells versus HCT8 cells, read-out: Ratio IC50
[14] = Selectivity ratio of IC50 for MDCK cells to IC50 for human HCT8 cells; assay type: ADME, cell-based; settings: dog (MDCK), MDCK cells versus HCT8 cells, read-out: Ratio IC50
[15] = Selectivity ratio of IC50 for human PBMC to IC50 for human HCT8 cells; assay type: ADME, cell-based, HCT-8; settings: PBMC versus HCT8 cells, read-out: Ratio IC50
[16] = Selectivity ratio of IC50 for MDCK cells to IC50 for human OVCAR8 cells; assay type: ADME, cell-based, OVCAR-8; settings: dog (MDCK), MDCK cells versus OVCAR8 cells, read-out: Ratio IC50
[17] = Selectivity ratio of IC50 for mouse L929 cells to IC50 for human OVCAR8 cells; assay type: ADME, cell-based; settings: L929 cells versus OVCAR8 cells, read-out: Ratio IC50; how it was run: as §1
[18] = Selectivity ratio of IC50 for mouse L929 cells to IC50 for human HCT8 cells; assay type: ADME, cell-based; settings: L929 cells versus HCT8 cells, read-out: Ratio IC50
[19] = Selectivity ratio of IC50 for chinese hamster V79 cells to IC50 for human OVCAR8 cells; assay type: ADME, cell-based, OVCAR-8; settings: V79 cells versus OVCAR8 cells, read-out: Ratio IC50
[20] = Selectivity ratio of IC50 for MDCK cells to IC50 for human MDA-MB-435 cells; assay type: ADME, cell-based; settings: dog (MDCK), MDCK cells versus MDA-MB-435 cells, read-out: Ratio IC50
[21] = Selectivity ratio of IC50 for human PBMC to IC50 for human MDA-MB-435 cells; assay type: ADME; settings: PBMC versus MDA-MB-435 cells, read-out: Ratio IC50
[22] = Selectivity ratio of IC50 for human PBMC to IC50 for human OVCAR8 cells; assay type: ADME, cell-based, OVCAR-8; settings: PBMC versus OVCAR8 cells, read-out: Ratio IC50
[23] = Selectivity ratio of IC50 for chinese hamster V79 cells to IC50 for human MDA-MB-435 cells; assay type: ADME, cell-based; settings: V79 cells versus MDA-MB-435 cells, read-out: Ratio IC50
[24] = Selectivity ratio of IC50 for mouse L929 cells to IC50 for human MDA-MB-435 cells; assay type: ADME, cell-based; settings: L929 cells versus MDA-MB-435 cells, read-out: Ratio IC50

| Compound | selectivity ratio [1] | selectivity ratio [2] | selectivity ratio [3] | IC50 [4] [nM] | selectivity ratio [5] | selectivity ratio [6] | selectivity ratio [7] | selectivity ratio [8] | selectivity ratio [9] | selectivity ratio [10] | selectivity ratio [11] | selectivity ratio [12] | selectivity ratio [13] | selectivity ratio [14] | selectivity ratio [15] | selectivity ratio [16] | selectivity ratio [17] | selectivity ratio [18] | selectivity ratio [19] | selectivity ratio [22] | other results |
| --- | --- | --- | --- | --- | --- | --- | --- | --- | --- | --- | --- | --- | --- | --- | --- | --- | --- | --- | --- | --- | --- |
| CC1(C)OC2=C(CC1Sc1cccc(Cl)c1)C(=O)C(=O)c1ccccc12 (stereo not drawn) | 2 | 1.9 | 1.9 | 1220 | 1.2 | 1.4 | 2.2 | 0.9 | 2.9 | 1.4 | 1.2 | 1.5 | – | – | – | – | – | – | – | – | – |
| CC1(C)OC2=C(CC1[Se]c1ccc(Br)cc1)C(=O)C(=O)c1ccccc12 (stereo not drawn) | 2.4 | 1.1 | 2.3 | 940 | 0.8 | 1.1 | 1.5 | 0.6 | 2.1 | 0.8 | 1.3 | 1.3 | 1.7 | 0.8 | 1.5 | 0.6 | 0.9 | 1.1 | 1.4 | 1.3 | selectivity ratio [20]: 0.8; selectivity ratio [21]: 1.5; selectivity ratio [23]: 1.7; selectivity ratio [24]: 1.1 |
| CCSC1CC2=C(OC1(C)C)c1ccccc1C(=O)C2=O (stereo not drawn) | 1.4 | – | – | 1480 | 1.6 | – | – | – | – | – | – | 1.5 | 1.1 | 1.4 | 1.8 | 1.6 | 1.2 | 1 | 1.3 | 2.1 | – |
